From ChEMBL document CHEMBL1152507, “An extended study of dimeric phenyl tropanes” (Bioorg Med Chem, 2009)
pKi: −log10 of the molar value.

Tests used:
[1] = target: Sodium-dependent serotonin transporter (Homo sapiens, UniProt P31645); test: Displacement of [125I]methyl 3-(4-iodophenyl)-8-methyl-8-aza-bicyclo[3.2.1]octane-2-carboxylate from human recombinant SERT expressed in african green monkey COS1 cells by liquid scintillation counting; format: cell-based, COS-1
Outline: (§1)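 Membranes from COS-1 cells stably expressing cloned human transporter; cells scraped, homogenized in ice-cold 150 mM NaCl/50 mM Tris/20 mM EDTA, pelleted at 12,000g, resuspended in PBSCM, stored at -80 °C. Filtered on PEI-presoaked GF/B filters, washed thrice with ice-cold water.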

Homo sapiens [2] = species on record: Homo sapiens; test: Selectivity ratio of Ki for human NET to Ki for human DAT
[3] = target: Sodium-dependent noradrenaline transporter (Homo sapiens, UniProt P23975); test: Displacement of [125I]methyl 3-(4-iodophenyl)-8-methyl-8-aza-bicyclo[3.2.1]octane-2-carboxylate from human recombinant NET expressed in african green monkey COS1 cells by liquid scintillation counting; format: cell-based, COS-1; outline: as §1
Sequence of Sodium-dependent noradrenaline transporter (P23975 whole entry): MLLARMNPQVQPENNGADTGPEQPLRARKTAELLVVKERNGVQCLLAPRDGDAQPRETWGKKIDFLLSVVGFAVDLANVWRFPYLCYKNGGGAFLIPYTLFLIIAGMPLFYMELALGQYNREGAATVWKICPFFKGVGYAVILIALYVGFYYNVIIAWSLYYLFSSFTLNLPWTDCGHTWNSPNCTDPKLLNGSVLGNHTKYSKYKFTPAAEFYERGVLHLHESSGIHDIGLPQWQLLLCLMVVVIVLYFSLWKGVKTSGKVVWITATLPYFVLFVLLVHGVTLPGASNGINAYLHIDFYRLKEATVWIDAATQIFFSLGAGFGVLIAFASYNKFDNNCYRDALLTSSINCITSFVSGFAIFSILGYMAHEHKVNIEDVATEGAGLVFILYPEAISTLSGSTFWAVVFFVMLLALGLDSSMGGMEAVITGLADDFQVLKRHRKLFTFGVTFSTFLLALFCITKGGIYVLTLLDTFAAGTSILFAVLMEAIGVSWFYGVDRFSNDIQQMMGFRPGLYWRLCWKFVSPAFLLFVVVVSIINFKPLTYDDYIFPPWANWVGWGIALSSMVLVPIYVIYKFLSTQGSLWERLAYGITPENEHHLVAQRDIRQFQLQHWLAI

Homo sapiens [4] = species on record: Homo sapiens; test: Selectivity ratio of Ki for human SERT to Ki for human DAT
[5] = target: Sodium-dependent dopamine transporter (Homo sapiens, UniProt Q01959); test: Displacement of [125I]methyl 3-(4-iodophenyl)-8-methyl-8-aza-bicyclo[3.2.1]octane-2-carboxylate from human recombinant DAT expressed in african green monkey COS1 cells by liquid scintillation counting; format: cell-based, COS-1
Sequence of Sodium-dependent dopamine transporter (Q01959 whole entry): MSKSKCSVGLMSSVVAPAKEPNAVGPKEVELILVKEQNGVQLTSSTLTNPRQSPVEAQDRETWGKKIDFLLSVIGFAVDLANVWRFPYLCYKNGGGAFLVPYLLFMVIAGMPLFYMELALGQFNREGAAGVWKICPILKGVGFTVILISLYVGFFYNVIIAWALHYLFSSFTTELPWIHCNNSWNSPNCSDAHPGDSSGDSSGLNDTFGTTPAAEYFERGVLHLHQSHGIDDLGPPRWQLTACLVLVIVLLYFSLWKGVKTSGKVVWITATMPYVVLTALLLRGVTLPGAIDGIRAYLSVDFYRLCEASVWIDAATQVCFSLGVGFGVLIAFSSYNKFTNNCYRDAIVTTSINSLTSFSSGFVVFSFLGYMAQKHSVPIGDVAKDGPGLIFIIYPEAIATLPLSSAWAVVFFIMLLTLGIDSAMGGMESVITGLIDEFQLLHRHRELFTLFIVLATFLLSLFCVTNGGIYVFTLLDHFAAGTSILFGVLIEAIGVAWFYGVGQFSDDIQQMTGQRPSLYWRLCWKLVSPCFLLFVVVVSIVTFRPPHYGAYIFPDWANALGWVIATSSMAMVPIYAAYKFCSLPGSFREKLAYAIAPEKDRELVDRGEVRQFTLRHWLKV
Outline: as §1, with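 “°C. 5 µg protein/well incubated with test drug and 0.1–0.25 nM 125I-radioligand for 1 h at 20 °C.” for “°C.”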

Sequence of Sodium-dependent serotonin transporter (P31645 whole entry): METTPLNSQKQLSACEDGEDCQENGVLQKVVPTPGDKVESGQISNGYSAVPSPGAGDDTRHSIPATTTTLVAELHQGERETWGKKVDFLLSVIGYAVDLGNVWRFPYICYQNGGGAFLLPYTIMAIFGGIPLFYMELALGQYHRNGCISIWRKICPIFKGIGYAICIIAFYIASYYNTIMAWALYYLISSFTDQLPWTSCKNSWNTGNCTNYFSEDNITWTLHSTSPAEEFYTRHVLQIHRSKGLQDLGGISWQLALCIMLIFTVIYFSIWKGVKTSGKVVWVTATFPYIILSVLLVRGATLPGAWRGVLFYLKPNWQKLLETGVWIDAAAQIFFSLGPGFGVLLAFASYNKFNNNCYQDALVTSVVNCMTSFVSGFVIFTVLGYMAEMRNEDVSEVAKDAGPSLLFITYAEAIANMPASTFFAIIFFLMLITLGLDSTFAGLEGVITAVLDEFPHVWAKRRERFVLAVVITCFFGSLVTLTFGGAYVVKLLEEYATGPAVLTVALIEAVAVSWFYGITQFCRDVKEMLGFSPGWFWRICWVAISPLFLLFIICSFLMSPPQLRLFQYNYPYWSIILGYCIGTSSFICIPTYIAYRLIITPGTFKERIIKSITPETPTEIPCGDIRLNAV

| Compound | pKi [1] | Ratio Ki (Homo sapiens [2]) | pKi [3] | Ratio Ki (Homo sapiens [4]) | pKi [5] |
| --- | --- | --- | --- | --- | --- |
| CN1C2CCC1[C@@H](C(=O)Nc1ccc(CNC(=O)[C@H]3C4CCC(C[C@@H]3c3ccc(-c5ccsc5)cc3)N4C)cc1)[C@@H](c1ccc(-c3ccsc3)cc1)C2 (stereo partly specified) | 6.14 | 3.4 | 5.57 | 0.92 | 6.10 |
| CN1C2CCC1[C@@H](C(=O)NCCCCCCCCNC(=O)[C@H]1C3CCC(C[C@@H]1c1ccc(-c4ccsc4)cc1)N3C)[C@@H](c1ccc(-c3ccsc3)cc1)C2 | 6.33 | 2.4 | 5.77 | 0.68 | 6.16 |
| CN1C2CCC1[C@@H](C(=O)OCCCCCn1ccnn1)[C@@H](c1ccc(Cl)cc1)C2 (stereo partly specified) | 7.70 | 69 | 6.42 | 3.6 | 8.26 |
| CN1C2CCC1[C@@H](C(=O)Nc1ccc(NC(=O)[C@H]3C4CCC(C[C@@H]3c3ccc(-c5ccsc5)cc3)N4C)cc1)[C@@H](c1ccc(-c3ccsc3)cc1)C2 | 6.57 | 9.4 | 5.72 | 1.3 | 6.68 |
| CN1C2CCC1[C@@H](C(=O)Nc1ccc(NC(=O)[C@H]3C4CCC(C[C@@H]3c3ccc(Cl)cc3)N4C)cc1)[C@@H](c1ccc(Cl)cc1)C2 | 5.49 | 7.8 | 5.27 | 4.6 | 6.16 |
| CN1C2CCC1[C@@H](C(=O)NCc1ccc(CCNC(=O)[C@H]3C4CCC(C[C@@H]3c3ccc(Cl)cc3)N4C)cc1)[C@@H](c1ccc(Cl)cc1)C2 (stereo partly specified) | 7.19 | 5.2 | 7.00 | 3.3 | 7.70 |
| CN1C2CCC1[C@@H](C(=O)N[C@H]1CC[C@H](NC(=O)[C@H]3C4CCC(C[C@@H]3c3ccc(-c5ccsc5)cc3)N4C)CC1)[C@@H](c1ccc(-c3ccsc3)cc1)C2 | 6.09 | 3.8 | 5.30 | 0.62 | 5.89 |
| CN1C2CCC1[C@@H](C(=O)Nc1ccc(CNC(=O)[C@H]3C4CCC(C[C@@H]3c3ccc(Cl)cc3)N4C)cc1)[C@@H](c1ccc(Cl)cc1)C2 (stereo partly specified) | 5.82 | 39 | 6.09 | 74 | 7.68 |
| CN1C2CCC1[C@@H](C(=O)NCc1ccc(CNC(=O)[C@H]3C4CCC(C[C@@H]3c3ccc(-c5ccsc5)cc3)N4C)cc1)[C@@H](c1ccc(-c3ccsc3)cc1)C2 | 6.80 | 6.7 | 6.21 | 1.7 | 7.03 |
| CN1C2CCC1[C@@H](C(=O)NCCCCCCCCCCNC(=O)[C@H]1C3CCC(C[C@@H]1c1ccc(-c4ccsc4)cc1)N3C)[C@@H](c1ccc(-c3ccsc3)cc1)C2 | 6.60 | 4.4 | 5.82 | 0.72 | 6.46 |
| CN1C2CCC1[C@@H](C(=O)NCCC1CCN(C(=O)[C@H]3C4CCC(C[C@@H]3c3ccc(Cl)cc3)N4C)CC1)[C@@H](c1ccc(Cl)cc1)C2 (stereo partly specified) | 5.60 | 2.5 | 6.36 | 14 | 6.74 |
| CN1C2CCC1[C@@H](C(=O)OCc1cn(CCOC(=O)[C@H]3C4CCC(C[C@@H]3c3ccc(Cl)cc3)N4C)nn1)[C@@H](c1ccc(Cl)cc1)C2 (stereo partly specified) | 7.57 | 7.3 | 6.92 | 1.6 | 7.80 |
| CN1C2CCC1[C@@H](C(=O)NCCCCCCNC(=O)[C@H]1C3CCC(C[C@@H]1c1ccc(-c4ccsc4)cc1)N3C)[C@@H](c1ccc(-c3ccsc3)cc1)C2 | 5.68 | 4 | 5.66 | 4 | 6.27 |
| CN1C2CCC1[C@@H](C(=O)NCc1cccc(CNC(=O)[C@H]3C4CCC(C[C@@H]3c3ccc(-c5ccsc5)cc3)N4C)c1)[C@@H](c1ccc(-c3ccsc3)cc1)C2 | 6.07 | 5.1 | 5.92 | 3.7 | 6.64 |
| CN1C2CCC1[C@@H](C(=O)NCc1ccc(CCNC(=O)[C@H]3C4CCC(C[C@@H]3c3ccc(-c5ccsc5)cc3)N4C)cc1)[C@@H](c1ccc(-c3ccsc3)cc1)C2 (stereo partly specified) | 7.21 | 8.2 | 5.89 | 0.38 | 6.80 |
| CN1C2CCC1[C@@H](C(=O)OCc1cn(CCCCCCCOC(=O)[C@H]3C4CCC(C[C@@H]3c3ccc(Cl)cc3)N4C)nn1)[C@@H](c1ccc(Cl)cc1)C2 (stereo partly specified) | 8.46 | 5.1 | 7.70 | 0.89 | 8.41 |
| COC(=O)[C@@H]1C2CCC(C[C@@H]1c1ccc(-c3ccsc3)cc1)N2C (stereo partly specified) | 9.24 | 10 | 7.59 | 0.24 | 8.60 |
| CN1C2CCC1[C@@H](C(=O)N[C@H]1CC[C@H](NC(=O)[C@H]3C4CCC(C[C@@H]3c3ccc(Cl)cc3)N4C)CC1)[C@@H](c1ccc(Cl)cc1)C2 | 5.40 | 5.5 | 5.31 | 4.6 | 6.05 |
| CN1C2CCC1[C@@H](C(=O)OCc1cn(CCCCCCOC(=O)[C@H]3C4CCC(C[C@@H]3c3ccc(Cl)cc3)N4C)nn1)[C@@H](c1ccc(Cl)cc1)C2 (stereo partly specified) | 9.07 | 8.5 | 8.07 | 0.86 | 9.00 |
| CN1C2CCC1[C@@H](C(=O)Nc1ccc(CCNC(=O)[C@H]3C4CCC(C[C@@H]3c3ccc(-c5ccsc5)cc3)N4C)cc1)[C@@H](c1ccc(-c3ccsc3)cc1)C2 (stereo partly specified) | 6.47 | 4.6 | 5.48 | 0.48 | 6.15 |
| CN1C2CCC1[C@@H](C(=O)Nc1ccc(CCNC(=O)[C@H]3C4CCC(C[C@@H]3c3ccc(Cl)cc3)N4C)cc1)[C@@H](c1ccc(Cl)cc1)C2 (stereo partly specified) | 5.59 | 27 | 6.74 | 390 | 8.18 |
| COC(=O)[C@@H]1C2CCC(C[C@@H]1c1ccc(Cl)cc1)N2C (stereo partly specified) |  |  |  |  | 8.57 |
| COC(=O)[C@@H]1C2CCC(C[C@@H]1c1ccc(I)cc1)N2C (stereo partly specified) | 8.38 | 4.9 | 7.72 | 1.1 | 8.41 |
